Measured values gathered from unrelated publications.
Each line is one published result; the experiments were not run side by side.
USP51: Ubiquitin carboxyl-terminal hydrolase 51 (USP51, Homo sapiens, UniProt Q70EK9)
CASP3: Caspase-3 (CASP3, Homo sapiens, UniProt P42574)
PDE10A: cAMP and cAMP-inhibited cGMP 3',5'-cyclic phosphodiesterase 10A (PDE10A, Homo sapiens, UniProt Q9Y233)

SMILES	target	test	conditions	inhibition
O=C(Nc1cccnn1)N1CCN([C@@H]2CCOc3cc(C(F)(F)F)ccc32)CC1	Angiotensin-converting enzyme (ACE, Homo sapiens, UniProt P12821)	enzyme activity, inhibitor	20 µM	-7%
C#Cc1n[nH]c2c(-c3cn([C@@H](C)c4ccccc4)c(=O)[nH]c3=O)cc(F)cc12	DNA-dependent protein kinase catalytic subunit (PRKDC, Homo sapiens, UniProt P78527)	enzyme activity, inhibitor	0.1 µM	-1.6%
C[C@@H]1CC[C@H]2[C@@H](C)C(=O)O[C@@H]3O[C@@]4(C)CC[C@@H]1[C@]32OO4	USP51	enzyme activity, inhibitor	5 µM	17%
COCc1c(-c2cc3cc(C)cc(OC)c3s2)c2c(N)ncnn2c1CN1CCNC(=O)C1	Growth hormone secretagogue receptor type 1 (GHSR, Homo sapiens, UniProt Q92847)	ligand displacement, radioligand	10 µM	11%
O=C1CCC[C@@H]2[C@H]3CCCN4CCC[C@H](CN12)[C@@H]34	USP51	enzyme activity, inhibitor	5 µM	0%
Cn1cc(-c2cccc(N3CCc4c(sc5c4CC(C)(C)C5)C3=O)c2CO)cc(Nc2ccncn2)c1=O	Calcium/calmodulin-dependent protein kinase type IV (CAMK4, Homo sapiens, UniProt Q16566)	enzyme activity, inhibitor	1 µM	-5%
CN(C)C(=O)COC(=O)Cc1ccc(OC(=O)c2ccc(NC(=N)N)cc2)cc1	CASP3	enzyme activity, inhibitor	10 µM	0%
O=c1cccc2n1C[C@@H]1CNC[C@H]2C1	USP51	enzyme activity, inhibitor	5 µM	0%
c1ccc(C(NCCNC(c2ccccc2)c2ccccc2)c2ccccc2)cc1	PDE10A	enzyme activity, inhibitor	10 µM	0%
CC(C)[C@]12O[C@H]1[C@@H]1O[C@]13[C@]1(O[C@H]1C[C@H]1C4=C(CC[C@@]13C)C(=O)OC4)[C@@H]2O	USP51	enzyme activity, inhibitor	5 µM	0%
C#Cc1n[nH]c2c(-c3cn(C(C)c4ccccn4)c(=O)[nH]c3=O)cc(F)cc12 (stereo not shown)	Serine/threonine-protein kinase Chk1 (CHEK1, Homo sapiens, UniProt O14757)	enzyme activity, inhibitor	1 µM	7%
CC(=O)N[C@@H](CC(=O)O)C(=O)N[C@@H](CC(N)=O)C(=O)N[C@@H](CC(C)C)C(=O)N[C@H](C=O)CC(=O)O	CASP3	enzyme activity, inhibitor	10 nM	25%
COc1cccc2c1cc([N+](=O)[O-])c1c(C(=O)O)cc3c(c12)OCO3	USP51	enzyme activity, inhibitor	5 µM	36%
N=C(N)c1ccc2cc(OC(=O)c3ccc(N=C(N)N)cc3)ccc2c1	CASP3	enzyme activity, inhibitor	10 µM	0%
C[C@H](C(=O)N[C@H]1COc2ccccc2[C@@H]1S(C)(=O)=O)c1ccc(F)cc1	PDE10A	enzyme activity, inhibitor	10 µM	-4%
Cc1ncc(C)n2nc(/C=C/c3nc(N4CCCC4)cc(N4CCOCC4)n3)nc12	Prostaglandin F2-alpha receptor (PTGFR, Homo sapiens, UniProt P43088)	ligand displacement	10 µM	-9%
